Key:
[1] = tested on: 5′-FAM-DNA20 (20-mer single-stranded DNA); experiment: Fluorescence anisotropy; type: binding
Method in brief: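 Binding was measured by fluorescence anisotropy. CCHC-containing constructs were reconstituted with 3 equiv zinc unless noted. Kd was fitted with a quadratic binding equation corrected for the bound/free intensity ratio.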

[2] = tested on: 59-nt TAR RNA / TAR DNA hairpins; experiment: Gel-shift TAR RNA/DNA annealing assay; type: biochemical, HIV-1; conditions: for kobs: average of three trials ± SD, SD; for Fold decrease of kobs relative to WT NC: normalized for protein concentration
[3] = tested on: 59-nt TAR RNA and TAR DNA; experiment: Sedimentation assay of nucleic acid aggregation; type: biochemical, HIV-1; conditions: 0.2 mM MgCl2
Method in brief: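 Refolded 32P-TAR RNA (15 nM) and TAR DNA (45 nM) were incubated with varying protein in 20 mM HEPES pH 7.5 and 20 mM NaCl (final MgCl2 0.2 mM) for 30 min at 37 °C. Fragments were run at 10–50 μM, with or without zinc. Samples were centrifuged at 10000 rpm for 10 min, and supernatant radioactivity was counted by scintillation.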

[4] = 0.88 μM peptide, 45 nM TAR DNA, 2 mM MgCl2
[5] = 4 μM protein, 90 nM TAR DNA and 2 mM MgCl2

Substance: NC(1-14): HIV-1 NC fragment, residues 1-14, basic N-terminal domain
- Binding to 5′-FAM-DNA20 (in words) ([1]; FA, no zinc acetate): no binding could be detected
- Final % Annealing ([2]; 20 μM peptide, 15 nM TAR RNA, 45 nM TAR DNA, 0.2 mM MgCl2, 37 °C, 30 min): 3%
- Final % Annealing ([2]; 50 μM peptide, 15 nM TAR RNA, 45 nM TAR DNA, 0.2 mM MgCl2, 37 °C, 30 min): did not change appreciably

Substance: NC(1-35): HIV-1 NC fragment, residues 1-35, purchased from Genscript
- Fold higher affinity of zinc-bound form relative to zinc-less variant ([1]; 5′-FAM-DNA20): 2- to 3 fold
- Fold lower ss DNA binding affinity than WT NC ([1]; 5′-FAM-DNA20, 50 mM NaCl): ≤ 2 fold
- Kd ([1]; read-out: Apparent binding dissociation constant Kd to 5′-FAM-DNA20, FA, 20 nM DNA, 20 mM HEPES pH 7.5, 50 mM NaCl, 5 mM β-mercaptoethanol, 10 μM TCEP, 1 μM zinc acetate, 30 min, 25 °C, average of three trials ± SD, SD): 86 ± 19 nM
- RNA annealed at 30 sec ([2]; 0.88 μM peptide, 45 nM TAR DNA, 0.2 mM MgCl2): ~ 75%
- Final % Annealing [2, 4]: 54%
- kobs [2, 4]: 0.17 ± 0.07 min⁻¹
- Fold decrease of kobs relative to WT NC ([2]; 0.88 μM peptide, 2 mM MgCl2): 1.3 fold
- Nucleic acid aggregation (in words) [3]: essentially complete aggregation

Substance: WT (zinc-less): full-length HIV-1 NC not reconstituted with zinc
- Final % Annealing [2, 5]: 22%
- kobs [2, 5]: 0.07 ± 0.02 min⁻¹
- Fold decrease of kobs relative to WT NC [2, 5]: 2 fold
